The list is not random: actives were taken first. Their share in the collection is about 3.7%.
KCC2 mod = KCC2 cotransporter modulators, thallium flux, primary screen, cell-based, HEK293 KCC2, FluoZin-2 fluorescence, MLSMR | Solute carrier family 12 member 5 (Homo sapiens), Q9H2X9 | KCC2 cells, thallium flux FluoZin-2 fluorescence | B-score of Tl+ flux slope (higher = more flux/activation; lower = inhibition) at 10 µM | 190,000 tested, 2.2% active;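 active = thallium flux slope and its plate-corrected score both differing from the plate sample mean at a set confidence after two filtering rounds, in either direction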;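 also: slope of fluorescence scaled to starting intensity during 10 to 20 s after thallium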
PKD1 inh = inhibitors of human PKD1 kinase, biochemical, fluorescence polarization; PKD1 kinase fluorescence polarization assay; inhibition, % (no concentration beside the values); 200,000 tested, 0.056% active; AID 797, 2007; in the data active = inhibition above about 50%
Arbovirus anti = antivirals against arbovirus infection, primary screen, cell-based, full library, 10K replicate subset; arbovirus infection cell-based antiviral screen; inhibition, % at 10 µM; 200,000 tested, 0.37% active; in the data active = inhibition above about 30%
Calpain2 inh = inhibitors of pig calpain II, primary screen, biochemical, fluorogenic peptide substrate, 1536-well; purified calpain II, 30 min; inhibition, % at 16 µM; 220,000 tested, 0.37% active; AID 1236, 2008;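 active = inhibition above about 50%, limit read from the data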
Mdm2 ligase inh = MDM2-luciferase reporter signal enhancers, primary screen, MDM2 E3 ligase inhibitor project, cell-based, luminescence, 1536-well; 210,000 tested, 0.11% active; E3 ubiquitin-protein ligase Mdm2 (Homo sapiens), Q00987; signal enhancement, % at 5 µM; cell-based MDM2 ubiquitination luciferase reporter, 2 h; 0 = plate control, 100 = twice control, blank-subtracted;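 active = signal enhancement of 30% or more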;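 also: luminescence tracks abundance of the self-degrading MDM2-luciferase fusion protein; higher signal means inhibition of MDM2 E3 ligase activity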
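Assay system: stable mammalian line carrying autodegrading MDM2–luciferase fusion reporter; Input: 2000 cells in each well; Compound dosing: single-point 5 µM; Schedule: 2 h compound exposure at 37 °C; Signal: SteadyLite luciferase luminescence after 15 min room-temperature reagent incubation; Evaluation: % luminescence enhancement versus blank-corrected plate control mean; Benchmarks: plate controls and plate blanks.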
ROMK primary = ROMK potassium channel modulators, primary screen, cell-based, thallium flux, MLSMR library | Tet-inducible ROMK, thallium flux fluorescence; actives lie on both sides | 130,000 tested, 2% active | ATP-sensitive inward rectifier potassium channel 1 (Homo sapiens), P48048 | B-score at 10 µM;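 active = signal ratio slope over the read window, or its plate-corrected B-score, at least 3 SD from the plate mean, either direction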;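 also: B-score of the F/F0 ratio slope over 7 to 12 s after thallium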
Target sequence (P48048 whole entry, looked up): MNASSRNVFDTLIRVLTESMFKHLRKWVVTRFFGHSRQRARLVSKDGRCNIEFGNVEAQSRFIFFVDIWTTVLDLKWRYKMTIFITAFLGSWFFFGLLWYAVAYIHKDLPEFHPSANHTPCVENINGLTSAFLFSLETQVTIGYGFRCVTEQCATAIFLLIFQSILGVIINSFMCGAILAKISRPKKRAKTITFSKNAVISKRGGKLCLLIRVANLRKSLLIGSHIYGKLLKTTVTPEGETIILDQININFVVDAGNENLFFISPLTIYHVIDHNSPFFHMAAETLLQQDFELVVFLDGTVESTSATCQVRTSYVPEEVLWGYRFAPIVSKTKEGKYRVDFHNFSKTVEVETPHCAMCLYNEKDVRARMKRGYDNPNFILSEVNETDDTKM
KCC2 secondary = KCC2 modulators in sodium-free buffer, confirmation, cell-based, HEK293 KCC2, thallium flux, secondary assay; FluoZin2 fluorescence; stronger effect = higher value; 3,700 tested, 15% active; normalised thallium flux (F/F0 slope) at 10 µM; AID 1713, 2009; shares compounds with KCC2 mod;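 active = thallium flux slope above the same plate's solvent-only control mean plus 3 SD; inconclusive = the two replicate wells disagree; inactive = no significant difference from solvent-only control wells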
KCC2 bumet counter = thallium flux persisting under bumetanide in KCC2 cells, confirmation, counter-screen for KCC2 modulator project, cell-based, HEK293 KCC2, FluoZin2, secondary assay 3; shares compounds with KCC2 mod; HEK293-KCC2 + bumetanide/ouabain; stronger effect = higher value; normalized thallium flux at 10 µM; 3,700 tested, 49% active;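 active = thallium entry rate above the same plate's blocked-transporter control wells by more than 3 SD; inconclusive = the two repeat wells disagree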;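 also: raw slope of fluorescence over initial fluorescence between 10 and 20 s after thallium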
KCC2 sec2 = KCC2 modulators without ouabain present, confirmation, cell-based, HEK293 KCC2, thallium flux, FluoZin2, secondary assay 2 | shares compounds with KCC2 mod | thallium flux FluoZin2 fluorescence; actives lie on both sides; F/F0 rise rate, 10–20 s post-thallium | normalized thallium flux at 10 µM | 3,700 tested, 23% active | AID 1715, 2009;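 active = thallium flux slope more than 3 SD above or below the plate's solvent-only control mean, mostly below; inconclusive = the two repeat wells disagreed; inactive = no significant shift from solvent-only controls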;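 also: raw slope with 0.1% DMSO as baseline and bumetanide as block control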
HEK counter1 = thallium flux modulation in parental HEK cells, confirmation, counter-screen for KCC2 modulator project, cell-based, counterscreen 1. 3,700 tested, 46% active. HEK293 parental cells, thallium flux FluoZin2, ouabain; baseline-ratio fluorescence slope, 10–20 s after thallium. AID 1716, 2009. thallium flux rate (normalised fluorescence) at 10 µM. shares compounds with KCC2 mod;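 active = thallium flux rate significantly above the same plate's solvent-only control wells, beyond their mean plus 3 SD; inconclusive = the two replicate wells gave conflicting results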
KCC2 ouabain = KCC2 inhibitors and activators, ouabain retest, confirmation, HEK-KCC2 cells. shares compounds with KCC2 mod. HEK293-KCC2, thallium flux FluoZin2 fluorescence; bidirectional: low = inhibitor, high = activator. raw Tl+ flux slope (below DMSO = inhibition, above = activation) at 10 µM. 3,700 tested, 48% active;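 active = thallium flux slope beyond 3 SD from same-plate DMSO control mean in most replicates, usually higher, sometimes lower; inconclusive = repeat tests gave conflicting results; inactive = no significant difference from controls in most replicates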;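 also: slope of initial-normalized fluorescence between seconds 10 and 20 after thallium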
HEK293 Tl flux2 = native HEK Tl+ uptake effects, second counter-screen – HEK cells, counterscreen 2, counter-screen for KCC2 modulator project, confirmation; HEK293 parental, thallium flux FluoZin-2 fluorescence slope; 3,700 tested, 33% active; shares compounds with KCC2 mod; AID 1718, 2009; thallium flux slope at 10 µM;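 active = thallium flux slope above the same plate's solvent-control mean plus 3 SD in both duplicate wells; inconclusive = duplicate wells that disagreed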;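 also: run without ouabain in cells lacking the KCC2 cotransporter; slope of fluorescence scaled to its starting value between 10 and 20 s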
* marks the source's active call; other numbers are inactive results; i = inactive; ? = inconclusive; . = no result shown.

SMILES	KCC2 mod	PKD1 inh	Arbovirus anti	Calpain2 inh	Mdm2 ligase inh	ROMK primary	KCC2 secondary	KCC2 bumet counter	KCC2 sec2	HEK counter1	KCC2 ouabain	HEK293 Tl flux2
O=C(c1cc(COc2ccc(F)cc2Cl)on1)N1CCC(c2ccncc2)CC1	-6.3*	1	-7	-2	9	-1.3	0.008	0.0054	0.035	0.0036	0.014*	0.011
N#C/C(=C\c1ccc(F)cc1)c1n[nH]c(Cn2cncn2)n1	-1	-14	2	10	4	-1.1	.	.	.	.	.	.
CCCC1=C(C(=O)OCC)C(c2ccc(OC)c(CSc3ccccn3)c2)C(C#N)=C(N)O1 (stereo unspecified)	-1.6	-6	-1	34	-1	-0.072	.	.	.	.	.	.
C=CCn1c(SCC(=O)c2ccc(F)cc2)nnc1-c1ccc2c(c1)OCO2	-3.7*	-1	-6	17	-3	-0.75	0.0077	0.0048	0.031	0.007	0.015*	0.011
Oc1c(N=NC(=S)Nc2ccccc2F)c2ccccc2n1Cc1ccccc1	21*	-6	-6	-94	6	0.17	?	0.046*	0.032	?	0.03*	?
c1ccc2cc(CSCc3nc4ccccc4[nH]3)ccc2c1	-0.11	0	9	27	-3	-0.69	.	.	.	.	.	.
O=C(NCc1ccco1)c1ccc(Br)c(S(=O)(=O)N2CCCCC2)c1	.	28	2	32	-26	-1	0.0068	0.0037	?	0.0071	0.016	0.0093
CCOc1ccccc1OC(=O)c1cc2ccccc2oc1=O	-1.4	-5	5	-7	-6	-0.33	.	.	.	.	.	.
CCCCCC1=CCC/C1=N\NC(=O)c1ccc2c(c1)OCO2	-0.79	-3	-17	-3	-8	0.31	.	.	.	.	.	.
COc1cccc(CC(=S)N2CCOCC2)c1	0.44	0	-3	-11	-21	.	.	.	.	.	.	.
COc1cccc(C(=O)OCC(=O)NC(=O)NC2CCCC2)c1O	11*	-4	0	2	-5	0.97	0.01	0.017*	0.035	0.02*	0.027*	0.014*
NC(=O)SCC(=O)Nc1ccc(Cl)c(Cl)c1	.	3	-4	-1	-8	-2.9	0.0073	0.013*	0.026*	0.01*	0.019	?
CCN(CC)Cc1c(O)c(Cl)cc2c3c(c(=O)oc12)CCCC3	0.65	2	19	i	-21	.	.	.	.	.	.	.
